This is an account of results in ChEMBL document CHEMBL1131624, “Inhibitors of acyl-CoA:cholesterol O-acyltransferase. 2. Identification and structure-activity relationships of a novel series of N-alkyl-N-(heteroaryl-substituted benzyl)-N'-arylureas” (J Med Chem, 1998).

The target of experiment [1] is T1, Sterol O-acyltransferase, Soat (Rattus norvegicus) (UniProt Q7TQM4+O70536). The experiment in a line: Percentage reduction in total cholesterol level at <1 mg/kg. Type of experiment: functional, organism-based. In short, it runs like this: (§1)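 Cholesterol-fed rats given compound orally as a dietary admixture in a cholesterol-enriched diet. Plasma total cholesterol compared with control and reported as percent reduction at the dose, or as ED50, the dose reducing plasma total cholesterol by 50% of the control value.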

A further experiment has as its target O-acyltransferase (Oryctolagus cuniculus, UniProt G1SFD9). The experiment in a line: In vitro inhibitory activity against Acyl coenzyme A:cholesterol acyltransferase (ACAT) in rabbit intestinal microsomes. Also noted: species or system Intestine. In short, it runs like this:
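Enzyme source was mucosal microsomes from small intestine of cholesterol-fed rabbits, incubated with [1-¹⁴C]oleoyl-CoA (Heider method, minor modifications).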

Experiment [2] concerns the target T1, Sterol O-acyltransferase, Soat (Rattus norvegicus). The experiment in a line: Effective dose to reduce plasma total cholesterol level by 50% of the control value in cholesterol fed rats. It is filed as functional. In short, it runs like this: as §1
Experiment [3] shares this target. The experiment in a line: Percentage reduction in total cholesterol level at >1 mg/kg. It is filed as functional, organism-based. Summed up: as §1

Bounds are passed on as bounds.

Sequence of O-acyltransferase (G1SFD9 1-524): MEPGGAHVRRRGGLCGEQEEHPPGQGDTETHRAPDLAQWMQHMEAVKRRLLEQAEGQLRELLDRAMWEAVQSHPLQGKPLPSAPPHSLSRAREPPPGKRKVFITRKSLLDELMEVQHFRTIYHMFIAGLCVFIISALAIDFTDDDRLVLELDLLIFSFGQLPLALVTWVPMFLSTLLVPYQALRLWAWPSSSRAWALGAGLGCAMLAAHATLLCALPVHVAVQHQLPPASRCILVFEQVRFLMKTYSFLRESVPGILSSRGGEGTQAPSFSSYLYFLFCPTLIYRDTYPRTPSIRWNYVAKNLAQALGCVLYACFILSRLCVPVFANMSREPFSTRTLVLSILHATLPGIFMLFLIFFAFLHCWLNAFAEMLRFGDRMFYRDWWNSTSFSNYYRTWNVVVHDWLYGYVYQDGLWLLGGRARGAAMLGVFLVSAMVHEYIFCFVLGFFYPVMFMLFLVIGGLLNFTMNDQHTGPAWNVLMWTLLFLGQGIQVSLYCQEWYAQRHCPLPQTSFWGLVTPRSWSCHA

The molecule `CSc1cc(C)nc(SC)c1NC(=O)N(Cc1ccccc1)Cc1cccc(-c2ccnn2C)c1` yielded a Reduction in experiment [1] of 88%. In addition, 28 nM corresponded to half-maximal inhibition at O-acyltransferase (IC50). In addition, in experiment [2], the ED50 was less than 1 mg/kg.
With `Cc1cc(C)c(NC(=O)N(Cc2ccccc2)Cc2cccc(-c3cc[nH]n3)c2)c(C)c1`, in experiment [3], the Reduction was 36%. Moreover, the IC50 against O-acyltransferase came to 21 nM. The molecule also displayed an ED50 in experiment [2] greater than 1 mg/kg.
Taken in the same sequence, the figures for `Cc1cc(C)c(NC(=O)N(Cc2ccc(-c3cnco3)cc2)C2CCCCCC2)c(C)c1` were 13%, 200 nM and greater than 1 mg/kg.
Regarding `Cc1cc(C)c(NC(=O)N(Cc2ccc(-n3ccnn3)cc2)C2CCCCCC2)c(C)c1`, the Reduction in experiment [3] is 19%. Also, the IC50 on O-acyltransferase is 42 nM. The molecule also gave an ED50 in experiment [2] greater than 1 mg/kg.
For `Cc1cc(C)c(NC(=O)N(Cc2ccc(-c3ccsc3)cc2)C2CCCCCC2)c(C)c1`, 19 nM corresponded to half-maximal inhibition against O-acyltransferase (IC50). For the same molecule, the 50% effective dose (ED50) in experiment [2] worked out at 0.51 mg/kg.
`Cc1cc(C)c(NC(=O)N(Cc2ccc(-c3ccccn3)cc2)C2CCCCCC2)c(C)c1` yielded a Reduction in experiment [3] of 46%. For the same molecule, the IC50 on O-acyltransferase came out at 33 nM. The ED50 in experiment [2] was greater than 1 mg/kg.
At O-acyltransferase, `COc1ccc(CN(Cc2cccc(-c3cc[nH]n3)c2)C(=O)Nc2c(SC)cc(C)nc2SC)cc1` yielded an IC50 of 200 nM. The molecule also came in with an ED50 in experiment [2] of less than 0.1 mg/kg.
`Cc1cc(C)c(NC(=O)N(Cc2ccc(-n3cncn3)cc2)C2CCCCCC2)c(C)c1` displayed a Reduction in experiment [3] of 19%. On O-acyltransferase, this molecule registered an IC50 of 26 nM. The molecule also gave an ED50 in experiment [2] greater than 1 mg/kg.
In turn, `Cc1cc(C)c(NC(=O)N(Cc2ccc(-c3cc[nH]n3)cc2)C2CCCCCC2)c(C)c1` displayed a Reduction in experiment [3] of 17%. Further, the IC50 against O-acyltransferase amounted to 52 nM. The molecule also yielded a median effective dose (ED50) in experiment [2] greater than 1 mg/kg.
In experiment [3], `Cc1cc(C)c(NC(=O)N(Cc2ccc(-n3nccn3)cc2)C2CCCCCC2)c(C)c1` yielded a Reduction of 11%. In addition, on O-acyltransferase, the midpoint of inhibition, the IC50, lay at 130 nM. For the same molecule, the ED50 in experiment [2] was greater than 1 mg/kg.
Taken in the same sequence, the figures for `Cc1cc(C)c(NC(=O)N(Cc2cc(-c3ccccc3)on2)C2CCCCCC2)c(C)c1` were 28%, 61 nM and greater than 1 mg/kg.
Consider `Cc1cc(C)c(NC(=O)N(Cc2ccc(-c3ccccc3)nc2)C2CCCCCC2)c(C)c1`, for which the IC50 on O-acyltransferase came to 260 nM.
Molecule `CSc1cc(C)nc(SC)c1NC(=O)N(Cc1ccc(N(C)C)cc1)Cc1cccc(-c2cc[nH]n2)c1` displayed an IC50 at O-acyltransferase of 72 nM. In addition, the ED50 in experiment [2] is less than 0.1 mg/kg.
In turn, `Cc1cc(C)c(NC(=O)N(Cc2cccc(-c3cc[nH]n3)c2)C2CCCC2)c(C)c1` returned a Reduction in experiment [1] of 76%. The molecule further came in with an IC50 at O-acyltransferase of 22 nM. Also, the ED50 in experiment [2] is less than 1 mg/kg.
As to `Cc1cc(C)c(NC(=O)N(Cc2cccc(-c3ccnn3C)c2)C2CCCCCC2)c(C)c1`, in experiment [3], the Reduction was determined as 34%. Also, at O-acyltransferase, half-maximal inhibition (IC50) required 35 nM. Further, the ED50 in experiment [2] was greater than 1 mg/kg.
In the case of `Cc1cc(C)c(NC(=O)N(Cc2cc(-c3ccccc3)[nH]n2)C2CCCCCC2)c(C)c1`, the IC50 against O-acyltransferase came out at 520 nM.
In experiment [3], `Cc1cc(C)c(NC(=O)N(Cc2ccc(-c3n[nH]c(C)n3)cc2)C2CCCCCC2)c(C)c1` yielded a Reduction of 17%. At O-acyltransferase, half-maximal inhibition (IC50) was put at 120 nM. Also, the ED50 in experiment [2] is greater than 1 mg/kg.
As for `Cc1cc(C)c(NC(=O)N(Cc2cccc(-c3nn[nH]n3)c2)C2CCCCCC2)c(C)c1`, the IC50 against O-acyltransferase was greater than 1000 nM.
At O-acyltransferase, `Cc1cc(C)c(NC(=O)N(Cc2ccc(-c3cccnc3)cc2)C2CCCCCC2)c(C)c1` came in with an IC50 of 130 nM. In experiment [2], this molecule gave an ED50 of 0.58 mg/kg.
At O-acyltransferase, `Cc1cc(C)c(NC(=O)N(Cc2cccc(-c3csc(C)n3)c2)C2CCCCCC2)c(C)c1` yielded an IC50 of 180 nM.
In experiment [1], `Cc1cc(C)c(NC(=O)N(Cc2cccc(-c3nnn(C)n3)c2)C2CCCCCC2)c(C)c1` registered a Reduction of 84%. The molecule also came in with an IC50 on O-acyltransferase of 100 nM. Moreover, in experiment [2], the ED50 was less than 1 mg/kg.
With `CCCCCCCN(Cc1ccc(CC(C)(C)C)cc1)C(=O)Nc1ccc(F)cc1F`, the median effective dose (ED50) in experiment [2] is 5 mg/kg.
In experiment [1], `Cc1cc(C)c(NC(=O)N(Cc2cccc(-c3c[nH]cn3)c2)C2CCCCCC2)c(C)c1` showed a Reduction of 84%. This molecule also gave an ED50 in experiment [2] of less than 1 mg/kg.
As for `Cc1cc(C)c(NC(=O)N(Cc2ccc(-c3cn[nH]c3)cc2)C2CCCCCC2)c(C)c1`, in experiment [3], the Reduction was 8%. This molecule returned an IC50 on O-acyltransferase of 270 nM. Moreover, the 50% effective dose (ED50) in experiment [2] was greater than 1 mg/kg.
As for `Cc1cc(C)c(NC(=O)N(Cc2cc(-c3ccccc3)cs2)C2CCCCCC2)c(C)c1`, the Reduction in experiment [1] turned out to be 69%. The half-maximal inhibitory concentration (IC50) against O-acyltransferase came to 36 nM. The molecule further had an ED50 in experiment [2] of less than 1 mg/kg.
Consider `Cc1cc(C)c(NC(=O)N(Cc2cccc(-n3cccc3)c2)C2CCCCCC2)c(C)c1`, for which the IC50 at O-acyltransferase was found to be 20 nM. In experiment [2], this molecule had an ED50 of 0.17 mg/kg.
Turning to `Cc1cc(C)c(NC(=O)N(Cc2cccc(-c3cnn(C)c3)c2)C2CCCCCC2)c(C)c1`, the Reduction in experiment [1] came to 74%. In addition, on O-acyltransferase, the midpoint of inhibition, the IC50, lay at 44 nM. Further, the ED50 in experiment [2] was less than 1 mg/kg.
For the molecule `O=C(Nc1c(F)cc(F)cc1F)N(Cc1ccccc1)Cc1cccc(-c2cc[nH]n2)c1`, at O-acyltransferase, the IC50 was 14 nM. The molecule also yielded an ED50 in experiment [2] of 0.096 mg/kg.
For the molecule `Cc1cc(C)c(NC(=O)N(Cc2ccc(-n3ccnc3)cc2)C2CCCCCC2)c(C)c1`, in experiment [3], the Reduction was determined as 26%. Also, the half-maximal inhibitory concentration (IC50) at O-acyltransferase stood at 47 nM. The ED50 in experiment [2] was greater than 1 mg/kg.
`CSc1cc(C)nc(SC)c1NC(=O)N(Cc1ccc(Oc2ccc(F)cc2)cc1)C1CCCCCC1` returned an IC50 against O-acyltransferase of 30 nM. Moreover, in experiment [2], the ED50 stood at 0.034 mg/kg.
In the case of `O=C(Nc1c(F)cc(F)cc1F)N(Cc1ccc(-c2ccccn2)cc1)C1CCCCCC1`, the Reduction in experiment [3] turned out to be 30%. Moreover, at O-acyltransferase, half-maximal inhibition (IC50) required 25 nM. The molecule further returned an ED50 in experiment [2] greater than 1 mg/kg.
On to `Cc1cc(C)c(NC(=O)N(Cc2cccc(-c3cc[nH]n3)c2)C2CCCCC2)c(C)c1`, for which, on O-acyltransferase, the IC50 worked out at 39 nM. The molecule further registered an ED50 in experiment [2] of 0.12 mg/kg.
In experiment [1], `CSc1cc(C)nc(SC)c1NC(=O)N(Cc1ccccc1)Cc1cccc(-c2ccn(C)n2)c1` yielded a Reduction of 77%. The molecule further displayed an IC50 against O-acyltransferase of 73 nM. In experiment [2], this molecule showed an ED50 of less than 1 mg/kg.
The molecule `Cc1cc(C)c(NC(=O)N(Cc2cccc(-c3nnnn3C)c2)C2CCCCCC2)c(C)c1` gave a Reduction in experiment [3] of 26%. This molecule showed a median effective dose (ED50) in experiment [2] greater than 1 mg/kg.
`Cc1cc(C)c(NC(=O)N(Cc2ccc(N3CCN(C)CC3)cc2)C2CCCCCC2)c(C)c1` displayed a Reduction in experiment [3] of 23%. Also, the IC50 on O-acyltransferase came to 57 nM. For the same molecule, the ED50 in experiment [2] is greater than 1 mg/kg.
Turning to `Cc1cc(C)c(NC(=O)N(Cc2ccc(-c3cccs3)cc2)C2CCCCCC2)c(C)c1`, 22 nM corresponded to half-maximal inhibition against O-acyltransferase (IC50). Besides, in experiment [2], it took a dose of 0.28 mg/kg to reach the 50% effect level (ED50).
Taken in the same sequence, the figures for `CSc1cc(C)nc(SC)c1NC(=O)N(Cc1ccc(F)cc1)Cc1cccc(-c2cc[nH]n2)c1` were 250 nM and less than 0.1 mg/kg.
Taken in the same sequence, the figures for `Cc1cc(C)c(NC(=O)N(Cc2ccc(-c3cnn(C)c3)cc2)C2CCCCCC2)c(C)c1` were 47 nM and 0.31 mg/kg.
`CSc1cc(C)nc(SC)c1NC(=O)N(Cc1ccccc1)Cc1cccc(-c2cc[nH]n2)c1` returned an IC50 against O-acyltransferase of 99 nM. Besides, it took a dose of 0.046 mg/kg to reach the 50% effect level in experiment [2] (ED50).
As for `O=C(Nc1c(F)cc(F)cc1F)N(Cc1ccc(-n2cccc2)cc1)C1CCCCCC1`, the Reduction in experiment [3] is 21%. The same molecule registered an IC50 at O-acyltransferase of 27 nM. This molecule also showed an ED50 in experiment [2] greater than 1 mg/kg.
Regarding `Cc1cc(C)c(NC(=O)N(Cc2cccc(-c3cn[nH]c3)c2)C2CCCCCC2)c(C)c1`, the IC50 at O-acyltransferase came to 38 nM. The molecule further returned an ED50 in experiment [2] of 0.19 mg/kg.
`O=C(Nc1c(F)cc(F)cc1F)N(Cc1ccc(-c2cccs2)cc1)C1CCCCCC1` showed a Reduction in experiment [3] of 33%. At O-acyltransferase, this molecule displayed an IC50 of 18 nM. This molecule also had an ED50 in experiment [2] greater than 1 mg/kg.
